Experimental data taken from ChEMBL document CHEMBL1125636, “L-687,908, a potent hydroxyethylene-containing HIV protease inhibitor” (J Med Chem, 1991).
Values after ≈ are worked out from the molar mass of the structure shown. Where a SMILES comes first, the peptide text is derived from it.

What was measured:
[1] = molecular target: Human immunodeficiency virus type 1 protease (Human immunodeficiency virus 1, UniProt Q72874); assay: Inhibition of HIV-1 protease; assay type: functional
Method in brief: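 HIV-1 protease peptide hydrolysis: octapeptide substrate H2N-ValSerGlnAsn(β-naphthyl-Ala)ProIle-Val-OH at 430 μM (Km = 160 μM), enzyme at 0.030 nM; cleavage quantitated by HPLC; IC50 from this readout.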

H9 = assay: Minimum inhibitory concentration required to prevent HIV infection was determined in H9 human T-lymphoid cell culture; assay type: functional
Method in brief: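 H9 human T-lymphoid cells were infected with HIV-1 IIIb at a multiplicity of infection of 1.0%, with no compound present. Compound was added 1 day after infection, predissolved in DMSO and serially diluted in RPMI-1640 with 10% FBS. Medium with fresh compound was replaced every 2–3 days. Cells were harvested at 14 days and scored by immunofluorescence with anti-HIV-1 human serum. MIC was the lowest concentration totally preventing spread beyond the initially infected cells.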

Renin [2] = molecular target: T1, Renin (Rattus norvegicus, UniProt P08424); assay: Concentration required to inhibit 50% activity of plasma renin was determined at pH 7.4; Inactive; assay type: functional, cell-free
T1 sequence (P08424 whole entry): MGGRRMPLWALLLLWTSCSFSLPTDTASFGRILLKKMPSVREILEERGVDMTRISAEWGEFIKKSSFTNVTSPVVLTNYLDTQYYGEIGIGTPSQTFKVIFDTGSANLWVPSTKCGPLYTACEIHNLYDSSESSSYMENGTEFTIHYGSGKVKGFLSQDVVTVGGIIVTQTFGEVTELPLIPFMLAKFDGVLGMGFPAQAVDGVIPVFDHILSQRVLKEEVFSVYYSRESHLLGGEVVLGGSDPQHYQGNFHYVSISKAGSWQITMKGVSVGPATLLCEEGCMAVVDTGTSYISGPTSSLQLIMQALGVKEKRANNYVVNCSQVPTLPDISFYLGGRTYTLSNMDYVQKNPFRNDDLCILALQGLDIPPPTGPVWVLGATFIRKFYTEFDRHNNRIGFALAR

Renin [3] = molecular target: T1, Renin; assay: Concentration required to inhibit 50% activity of renin was determined; assay type: functional
Method in brief: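 Purified plasma renin, assayed at pH 7.4; IC50 reported.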

SMILES | IC50 [1] [nM] | MIC (H9) [µM] | IC50 (Renin [2]) [nM] | IC50 (Renin [3]) [nM]
CC(C)CC(NC(=O)[C@H](Cc1ccccc1)C[C@H](O)[C@H](Cc1ccccc1)NC(=O)OC(C)(C)C)C(=O)NCCc1ccccc1 (stereo partly specified) | 12 |  |  | 
CC(C)(C)OC(=O)N[C@@H](Cc1ccccc1)[C@@H](O)C[C@@H](Cc1ccccc1)C(=O)NCc1ccccc1 | 111 | > 50 |  | 
CC(C)CC(NC(=O)[C@H](Cc1ccccc1)C[C@H](O)[C@H](Cc1ccccc1)NC(=O)OC(C)(C)C)C(=O)NCc1ccccc1 (stereo partly specified) | 1.4 | 3 (≈ 1.85 µg/mL) |  | 
CCC(C)C(NC(=O)[C@H](Cc1ccccc1)C[C@H](O)[C@H](Cc1ccccc1)NC(=O)OC(C)(C)C)C(=O)NCc1ccccc1 (stereo partly specified) | 0.71 | 1.5 (≈ 0.924 µg/mL) |  | 
CCC(C)C(NC(=O)[C@H](Cc1ccccc1)C[C@H](O)[C@H](Cc1ccccc1)NC(=O)OC(C)(C)C)C(=O)NCC(O)CO (stereo partly specified) | 0.15 | 1.5 (≈ 0.9 µg/mL) |  | 
CC(C)C[C@H](NC(=O)[C@H](Cc1ccccc1)C[C@H](O)[C@H](Cc1ccccc1)NC(=O)OC(C)(C)C)C(=O)N[C@@H](Cc1ccccc1)C(N)=O | 0.6 | 6 (≈ 4.04 µg/mL) | > 10000 | 
CC[C@H](C)[C@H](NC(=O)[C@H](Cc1ccccc1)C[C@H](O)[C@H](Cc1ccccc1)NC(=O)OC(C)(C)C)C(=O)NCc1nc2ccccc2[nH]1 | 0.07 | 0.2 (≈ 0.131 µg/mL) |  | 
CC[C@H](C)[C@H](NC(=O)[C@H](C/C=C/c1ccccc1)C[C@H](O)[C@H](Cc1ccccc1)NC(=O)OC(C)(C)C)C(=O)NCc1nc2ccccc2[nH]1 | 0.03 | 0.012 (≈ 0.00818 µg/mL) |  | 
CC(C)C[C@H](NC(=O)[C@H](Cc1ccccc1)C[C@H](O)[C@H](Cc1ccccc1)NC(=O)[C@H](Cc1ccccc1)NC(=O)OC(C)(C)C)C(=O)N[C@@H](Cc1ccccc1)C(N)=O | 20 |  |  | 
CC(C)C[C@H](NC(=O)[C@H](Cc1ccccc1)C[C@H](O)[C@H](Cc1ccccc1)NC(=O)CC(C)(C)C)C(=O)N[C@@H](Cc1ccccc1)C(N)=O | 6 |  |  | 
CC(C)CC(NC(=O)[C@H](Cc1ccccc1)C[C@H](O)[C@H](Cc1ccccc1)NC(=O)OC(C)(C)C)C(N)=O (stereo partly specified) | 12 | 6 (≈ 3.15 µg/mL) |  | 
CC(C)CCNC(=O)[C@H](Cc1ccccc1)C[C@H](O)[C@H](Cc1ccccc1)NC(=O)OC(C)(C)C | 470 |  |  | 
CC(C)C[C@H](NC(=O)[C@H](C/C=C/c1ccccc1)C[C@H](O)[C@H](Cc1ccccc1)NC(=O)OC(C)(C)C)C(=O)N[C@@H](Cc1ccccc1)C(N)=O | 0.15 | 6 (≈ 4.19 µg/mL) |  | 
CC(C)C[C@H](NC(=O)[C@H](Cc1ccccc1)C[C@H](O)[C@H](Cc1ccccc1)NC(=O)[C@H](Cc1ccccc1)NC(=O)[C@H](Cc1ccccc1)NC(=O)OC(C)(C)C)C(=O)N[C@@H](Cc1ccccc1)C(N)=O (HELM PEPTIDE1{[CC(C)(C)OC(=O)[*:2]].F.F.[O=C([C@H](Cc1ccccc1)C[C@H](O)[C@H](Cc1ccccc1)N[*:1])[*:2]].L.F.[am]}$$$$V2.0) | 1 | 50 (≈ 48.4 µg/mL) |  | 73
